Screening results from PubChem.
Most compounds without a hit are left out; they make up all but 3.8% or so of the library.
KCNQ1 block – inhibitors of human KCNQ1 potassium channel. P51787. CHO-K1 KCNQ1, FluxOR thallium flux fluorescence; active compounds read high. B-score at 10 µM. actives 1.3% (n = 310,000). AID 2642;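 active = compounds whose thallium flux B-score, printed positive for inhibition, exceeds three library SD while starting fluorescence stays within three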;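 note: channel opened by potassium depolarization with thallium stimulus after 20 min compound exposure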
KCNK3 block – human KCNK3 channel inhibition, primary screen; B-score at 10 µM; CHO-KCNK3 thallium flux, FluxOR fluorescence; active compounds read low; O14649; actives 0.84% (n = 340,000);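 active = B-score under library mean minus 4 SD, starting fluorescence ratio at most library mean plus 5 SD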;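 note: more negative B-score means stronger inhibition of thallium flux through KCNK3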
Target sequence (O14649 whole entry, looked up): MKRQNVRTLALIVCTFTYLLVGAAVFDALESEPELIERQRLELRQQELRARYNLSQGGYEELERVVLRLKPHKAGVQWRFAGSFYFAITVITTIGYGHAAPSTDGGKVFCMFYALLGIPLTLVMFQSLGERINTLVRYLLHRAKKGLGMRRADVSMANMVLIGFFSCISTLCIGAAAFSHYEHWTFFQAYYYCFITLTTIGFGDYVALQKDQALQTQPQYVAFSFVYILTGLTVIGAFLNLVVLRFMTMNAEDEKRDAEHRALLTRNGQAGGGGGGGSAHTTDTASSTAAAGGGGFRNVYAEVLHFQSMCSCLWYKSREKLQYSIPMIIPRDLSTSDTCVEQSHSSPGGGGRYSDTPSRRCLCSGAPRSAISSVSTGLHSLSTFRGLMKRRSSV
KCNK9 block – human KCNK9 channel inhibition; B-score at 10 µM; Q9NPC2; AID 488922; actives 1.2% (n = 310,000); HEK293 KCNK9, FluxOR thallium flux fluorescence; active compounds read low;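 active = ratio B-score over 3 SD below the library mean, with starting fluorescence within 5 SD of its mean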;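 note: negative B-score means less thallium flux so channel inhibition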
hERG rescue – compounds protecting human hERG from proarrhythmic drug block. CHO-hERG, FluxOR thallium flux, dofetilide IC70 present. Q12809. actives 0.51% (n = 310,000). AID 1511. activation (rescue from dofetilide block), less the hit threshold, % at 10 µM;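 active = activation above the mean of controls blocked by dofetilide plus 5 SD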;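 note: thallium influx through hERG after potassium depolarization seen as dye fluorescence rise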
Kir21 inh – Kir2.1 (mouse) channel inhibition; P35561; HEK293-Kir2.1, FluxOR thallium flux fluorescence; active compounds read low; B-score at 10 µM; actives 0.85% (n = 310,000); AID 1672;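 active = fluorescence ratio B-score at or below minus 3 SD of library scores, with starting-brightness B-score within 2 SD, cut at about -4.2 in these data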;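 note: channel flux triggered by added potassium and thallium sulfate stimulus; B-score of peak minus minimum fluorescence over baseline after thallium stimulus; more negative B-score means stronger Kir2.1 block with less thallium influx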
KCNQ1 pot – human KCNQ1 channel potentiation or activation; CHO-K1 KCNQ1, thallium flux FluxOR fluorescence; active compounds read high; actives 0.35% (n = 310,000); P51787; B-score at 10 µM;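 active = fluorescence ratio B-score, a plate-corrected score, at least three library SD, with initial intensity B-score within 5 SD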
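assay system = CHO-K1 cells stably expressing KCNQ1 | medium = assay buffer, equal DMSO in all wells | timing = 37 °C overnight plating, 90-min dark dye load, 20-min compound pretreatment | measured by = kinetic FluxOR thallium fluorescence, 10-s 1-Hz baseline, 110-s post-stimulus read | measure = fluorescence change relative to baseline, converted to B score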
Hits are given with their value; – = inactive; · = not tested or not shown.

SMILES	KCNQ1 block	KCNK3 block	KCNK9 block	hERG rescue	Kir21 inh	KCNQ1 pot
S=c1nc[nH]c2c1sc1nc(-c3ccccc3)c3c(c12)CCCC3	–	–	–	52	–	60
CC(C)(C)Cc1nc2ccccc2n1CCc1ccccc1	–	–	–	–	-6.1	–
Cc1c(-c2cc[n+]([O-])cc2)oc2ccc(Br)cc2c1=O	–	·	–	4.9	–	–
CCOC(=O)C1=C(N)Oc2ccc3ccccc3c2C1c1cccnc1 (stereo not drawn)	–	–	–	–	–	–
Cc1ccc2nc(-c3ccc(NC(=S)NC(=O)C(C)C)cc3)sc2c1	–	–	–	–	–	–
COc1ccc(OC)c(NC(=S)N2CCN(C/C=C/c3ccccc3)CC2)c1	–	–	–	49	–	–
CC(=O)N1N=C(c2ccccc2)OC1(C)CC(=O)Nc1ccccc1 (stereo not drawn)	–	–	–	–	–	–
CN(/N=C/c1ccc(-c2ccc([N+](=O)[O-])cc2)o1)c1ccccc1	8	–	–	–	–	–
CCn1c(Cc2ccc(OC)cc2)nc2ccccc21	–	–	–	–	–	–
CC(=O)Nc1cccc(OCC(O)Cn2cnc3ccccc32)c1 (stereo not drawn)	–	–	–	–	–	–
CC1CN(c2ccc([N+](=O)[O-])c(NCCOc3ccc(Cl)cc3)c2)CC(C)N1 (stereo not drawn)	9	–	–	–	-8	–
O=C([C@@H]1CC=C[C@@H]2CCN(C3CC3)C(=O)[C@@H]21)N1CCN(c2ccccc2)CC1	–	–	–	–	–	–
Cc1ccccc1C(=O)NNC(=S)NC(=O)c1ccc(Cl)cc1Cl	–	–	–	–	–	15
COc1ccc(C(=O)Nn2c(SCC(=O)c3ccccc3)nc3ccccc3c2=O)cc1	–	–	–	–	–	–
COc1cc(CCCN2C(=S)NC[C@@H]2CC2CCCCC2)cc(OC)c1OC	–	–	–	–	-4.3	–
Cc1nn(Cc2cccc3ccccc23)c(C)c1NC(=O)c1cccnc1	–	–	–	–	–	–
c1ccc(CN2C3=NCCN3c3ccccc32)cc1	–	–	–	–	–	–
COc1ccc(OC)c(NC(=O)Cc2coc3ccc(C)cc23)c1	–	–	–	–	–	–
Cc1ccc(S(=O)(=O)c2c(C)cc(C)nc2Oc2cccc(C(F)(F)F)c2)cc1	–	–	-7.3	–	–	–
O=C(COC(=O)Cc1ccc(-c2ccccc2)cc1)NCc1ccccc1	–	–	–	–	–	–
CCC(=O)NC1=C(Cl)C(=O)C(NC(=O)CC)=C(Cl)C1=O	·	-11	·	·	·	·
O=C(O)c1cccc(N/N=C(\N=Nc2ccccc2)c2ccccc2)c1	6	–	–	–	–	–
O=C(CSc1nnc(SCc2ccccc2)s1)N/N=C/C=C/c1ccccc1[N+](=O)[O-]	–	–	-7.8	–	–	–
CC1(C)SC(=S)N(/N=C/c2ccc(O)cc2)C1N(O)C(=O)Nc1ccc([N+](=O)[O-])cc1 (stereo not drawn)	10	–	–	–	–	–
CC(=O)Oc1cc(C(=O)OCC(=O)NC23CC4CC(CC(C4)C2)C3)cc(OC(C)=O)c1OC(C)=O	·	–	·	·	·	·
SMILES	KCNQ1 block	KCNK3 block	KCNK9 block	hERG rescue	Kir21 inh	KCNQ1 pot
O=C(Nc1ccccn1)c1cc(-c2cccnc2)nc2ccc(Br)cc12	–	–	-6.9	–	–	–
C=CCOc1ccc(C=CC(=O)c2c(O)c(OC)c(OC)c(OC)c2OC)cc1	·	–	·	·	·	·
CCCOC(=O)C[N+](C)(C)CCOC1CC2CCC1(C)C2(C)C (stereo not drawn)	–	–	–	–	–	–
CCOC(=O)c1cc(=O)n2nc(-c3ccc(C)cc3)nc2s1	7	–	–	–	–	–
O=C(NC(=S)Nc1ccc(N2CCCCC2)c(Cl)c1)c1cccs1	–	–	–	13	–	65
CCCCCCSC1=C(C#N)C(c2ccccc2)CC(=O)N1 (stereo not drawn)	–	–	-7.21	–	–	–
O=C(CN1CCSC1=NCc1ccccc1)c1ccccc1	–	–	–	–	–	–
O=C(COC(=O)CC(c1ccccc1)c1ccccc1)Nc1ccc(F)c(F)c1	6	·	–	–	–	–
COc1ccc(CNc2nc3ccccc3n2C)c(OC)c1	–	–	–	–	–	–
Cc1nn(-c2ccccc2)c(=O)c2ccccc12	–	–	–	–	–	–
Cc1ccccc1Cn1nc(C)c(NC(=O)c2ccccc2)c1C	–	–	–	7.6	–	–
O=C(Nc1nccs1)c1c(O)c2c([nH]c1=O)CCCC2	–	–	–	–	–	–
CN(C)Cc1ccccc1Sc1ccc2c(c1)CCCC2	–	–	–	–	–	–
c1ccc(CNc2ncnc3nc[nH]c23)cc1	–	–	–	–	–	–
CC1(C)SC(=S)N(NC(=O)Nc2ccccc2)C1N(O)C(=O)Nc1cccc2ccccc12 (stereo not drawn)	9	–	–	–	–	–
CCOc1cccc(-c2c(C(=O)N/N=C(\C)c3ccccn3)nnn2-c2nonc2N)c1	–	–	-7	–	–	–
Cc1ccc(OCCNC(=O)CCNC(=O)c2ccc(Cl)cc2)cc1	·	–	·	·	·	·
c1ccc2c3c([nH]c2c1)C(C1CCCCC1)N(Cc1ncc[nH]1)CC3 (stereo not drawn)	–	–	–	–	-4.6	–
COc1ccc(CNC(=S)Nc2ccc(F)c(Cl)c2)cc1OC	–	–	–	4.9	–	–
COc1ccccc1C(=O)OCc1c(-c2ccccc2)ncc2ccccc12	·	–	·	·	·	·
CCOc1ccc(C2C(C(=O)c3cccs3)=C(O)C(=O)N2CCN2CCOCC2)cc1 (stereo not drawn)	–	–	–	–	–	–
C=CCNCCCCOc1ccccc1-c1ccccc1	–	–	–	–	-5.72	–
Cc1cc(C)c(C)c(OCCNCc2ccccc2)c1	–	–	–	–	-5.5	–
c1ccc(NCc2nc3ccccc3n2CCOc2ccccc2)cc1	–	–	–	–	–	–
CN(C)CCCSc1nc(-c2ccccc2)nc2c1CCC2	–	–	–	–	-9.71	–
